Where only a bound is given, the exact number is not on record here.

In the assay the test system is T10. In kind it is binding, llama. Particulars: cross-reactivity = IC50(TCC)/IC50(cross reacting compound) × 100; nanobody T10. The gist of the method: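 Wild-type T10 (synthetic gene, pET28a(+), ompA leader, C-terminal His6/HA tags) expressed in BL21(DE3) (10 µM IPTG, 16 h, 15 °C), purified by Ni-NTA. Checkerboard-optimized TCC-BSA coat (4 h RT), 1% BSA block. Nanobody competed with serial dilutions of TCC (0–1 ug/mL) or related compounds, 1 h RT. Detection: anti-HA-peroxidase, TMB (pH 5.5, 10 min), A450.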
As for `O=C(Nc1ccc(Cl)c(Cl)c1)Nc1ccc(Cl)cc1O` [2’-OH TCC], the “CR (%) T10” value is given as 15%.

As to `CS(=O)(=O)N1CCC(NC(=O)Nc2ccc(OC(F)(F)F)cc2)CC1` [sEHi, #1709], the “CR (%) T10” value turned out to be 1.5%.

Regarding `CC(=O)N1CCC(NC(=O)Nc2ccc(OC(F)(F)F)cc2)CC1` [sEHi, #1555], the “CR (%) T10” value was found to be 0.9%.

Consider `O=C(Nc1ccc(Cl)cc1)Nc1ccc(Cl)c(C(F)(F)F)c1` [3-Trifluoromethyl-4,4′-dichlorocarbanilide], for which the “CR (%) T10” value was determined as 15%.

With `O=C(Nc1ccc(Cl)cc1)Nc1ccc(Cl)c(Cl)c1` [TCC, 3-(4-chlorophenyl)-1-(3,4-dichlorophenyl)urea], the “CR (%) T10” value was 100%.

With `O=C(Nc1ccc(Cl)cc1)Nc1ccc(Cl)cc1` [4,4’-Dichlorocarbanilide], the “CR (%) T10” value is recorded as 100%.

Consider Dinuron, for which the “CR (%) T10” value was not above 1%.

For the compound `O=C(Nc1ccccc1)Nc1ccccc1` [Carbanilide], the “CR (%) T10” value amounted to 8.8%.

As to `Oc1cc(Cl)ccc1Oc1ccc(Cl)cc1Cl` [Triclosan], the “CR (%) T10” value came out at 0.9%.

These data come from paper PMC6774440 (Journal of molecular recognition : JMR, 2018).
